{"source": "ChEMBL document CHEMBL4270537", "about": "“Design and biological evaluation of novel triaryl pyrazoline derivatives with dioxane moiety for selective BRAFV600E inhibition” (Eur J Med Chem, 2018)", "key": {"[1]": {"biological_target": "Serine/threonine-protein kinase B-raf (Mus musculus, UniProt P28028, V600E)", "sequence (P28028 whole entry, looked up, stated change not applied)": "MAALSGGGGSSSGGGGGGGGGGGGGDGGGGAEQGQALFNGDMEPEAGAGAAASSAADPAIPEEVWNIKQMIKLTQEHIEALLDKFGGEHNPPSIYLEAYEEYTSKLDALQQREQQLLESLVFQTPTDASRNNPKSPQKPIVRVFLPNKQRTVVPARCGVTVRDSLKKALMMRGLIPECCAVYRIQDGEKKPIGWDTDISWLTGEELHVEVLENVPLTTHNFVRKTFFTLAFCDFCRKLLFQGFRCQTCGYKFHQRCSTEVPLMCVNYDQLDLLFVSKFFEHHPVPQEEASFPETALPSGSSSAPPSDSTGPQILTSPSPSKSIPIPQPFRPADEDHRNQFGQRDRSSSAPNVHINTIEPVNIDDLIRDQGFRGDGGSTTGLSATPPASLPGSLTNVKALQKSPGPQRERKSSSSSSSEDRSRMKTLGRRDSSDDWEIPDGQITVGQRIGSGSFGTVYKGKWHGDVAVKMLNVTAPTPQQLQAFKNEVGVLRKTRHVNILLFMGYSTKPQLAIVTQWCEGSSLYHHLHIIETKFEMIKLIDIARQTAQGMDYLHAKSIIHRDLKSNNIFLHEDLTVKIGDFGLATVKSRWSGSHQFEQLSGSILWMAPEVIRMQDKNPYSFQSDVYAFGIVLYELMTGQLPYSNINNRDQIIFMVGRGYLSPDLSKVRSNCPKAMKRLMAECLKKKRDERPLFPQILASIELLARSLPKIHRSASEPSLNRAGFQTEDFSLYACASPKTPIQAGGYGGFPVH", "assay": "Inhibition of mouse full length GST-tagged BRAF V600E mutant using recombinant human full length N-terminal His-tagged MEK1 as substrate preincubated for 1 hr followed by substrate addition measured after 25 mins"}, "WM 266-4": {"test_system": "WM 266-4", "assay": "Antiproliferative activity against human WM266.4 cells after 48 hrs by MTT assay", "assay_type": "functional", "conditions": "WM 266-4, 48 h", "procedure,_shortened": "(§1)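 MTT reduction assay. Cell lines grown to log phase in DMEM with 10% FBS (A375 in DMEM with sodium pyruvate added), seeded at 10⁴ cells/well in 96-well plates. Three replicate wells per concentration, each assay run three times, GI50 averaged.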"}, "HT-29": {"test_system": "HT-29", "assay": "Antiproliferative activity against human HT-29 cells after 48 hrs by MTT assay", "assay_type": "functional", "conditions": "HT-29, 48 h", "procedure,_shortened": "as §1"}, "[2]": {"biological_target": "RAF proto-oncogene serine/threonine-protein kinase (Homo sapiens, UniProt P04049, Y340D/Y341D)", "sequence (P04049 whole entry Y340D/Y341D, the tested form may be a part)": "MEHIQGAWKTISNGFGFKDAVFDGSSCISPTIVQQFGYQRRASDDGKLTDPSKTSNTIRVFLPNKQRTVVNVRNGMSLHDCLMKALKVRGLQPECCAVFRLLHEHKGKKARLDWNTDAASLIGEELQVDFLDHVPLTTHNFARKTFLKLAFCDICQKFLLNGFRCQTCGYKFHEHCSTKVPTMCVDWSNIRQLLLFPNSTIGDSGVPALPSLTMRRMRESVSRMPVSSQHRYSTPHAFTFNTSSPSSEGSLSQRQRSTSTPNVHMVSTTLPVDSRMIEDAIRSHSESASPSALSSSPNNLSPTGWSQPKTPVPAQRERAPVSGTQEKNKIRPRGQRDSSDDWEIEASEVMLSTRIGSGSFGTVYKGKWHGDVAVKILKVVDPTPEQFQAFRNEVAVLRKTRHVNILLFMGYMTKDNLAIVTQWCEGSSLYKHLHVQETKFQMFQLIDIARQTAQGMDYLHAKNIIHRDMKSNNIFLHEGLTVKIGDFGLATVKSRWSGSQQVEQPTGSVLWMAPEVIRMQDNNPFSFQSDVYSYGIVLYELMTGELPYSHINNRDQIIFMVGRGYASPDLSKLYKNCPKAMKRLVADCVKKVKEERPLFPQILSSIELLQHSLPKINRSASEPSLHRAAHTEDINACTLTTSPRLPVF", "assay": "Inhibition of recombinant human GST-tagged c-RAF (306 to 648 residues) Y340D/Y341D mutant expressed in baculovirus expression system using recombinant human full length N-terminal His-tagged MEK1 as substrate preincubated for 1 hr followed by substrate addition measured after 25 mins"}, "[3]": {"biological_target": "Dual specificity mitogen-activated protein kinase kinase; MEK1/2 (Homo sapiens, UniProt P36507+Q02750)", "assay": "Inhibition of MEK1/2 (unknown origin)", "assay_type": "protein assay"}, "A-375 [4]": {"test_system": "A-375", "assay": "Induction of apoptosis in human A375 cells assessed as viable cells at 2 uM after 24 hrs by Annexin V-FITC/PI staining based flow cytometry (reference value: 89.4%)", "assay_type": "functional", "conditions": "A-375, 24 h, read-out: Activity"}, "A-375 [5]": {"test_system": "A-375", "assay": "Induction of apoptosis in human A375 cells assessed as necrotic cells at 2 uM after 24 hrs by Annexin V-FITC/PI staining based flow cytometry (reference value: 1.55%)", "assay_type": "functional"}, "A-375 [6]": {"test_system": "A-375", "assay": "Induction of apoptosis in human A375 cells assessed as viable cells at 2 uM after 48 hrs by Annexin V-FITC/PI staining based flow cytometry (reference value: 89.4%)", "assay_type": "functional", "conditions": "A-375, 48 h, read-out: Activity"}, "A-375 [7]": {"test_system": "A-375", "assay": "Induction of apoptosis in human A375 cells assessed as early apoptotic cells at 2 uM after 48 hrs by Annexin V-FITC/PI staining based flow cytometry (reference value: 5.42%)", "assay_type": "functional", "procedure,_shortened": "(§2)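 Apoptosis time course. A375 cells in 24-well plates (about 10⁵/well) at 2 µM for 0, 24, 48 and 72 h. Harvested by trypsin, washed in PBS, stained 15 min at room temperature in the dark with Annexin V-FITC/PI, analysed by flow cytometry.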"}, "A-375 [8]": {"test_system": "A-375", "assay": "Induction of apoptosis in human A375 cells assessed as viable cells at 2 uM after 72 hrs by Annexin V-FITC/PI staining based flow cytometry (reference value: 89.4%)", "assay_type": "functional", "conditions": "A-375, 72 h, read-out: Activity"}, "A-375 [9]": {"test_system": "A-375", "assay": "Induction of apoptosis in human A375 cells assessed as early apoptotic cells at 2 uM after 72 hrs by Annexin V-FITC/PI staining based flow cytometry (reference value: 5.42%)", "assay_type": "functional", "procedure,_shortened": "as §2"}, "A-375 [10]": {"test_system": "A-375", "assay": "Induction of apoptosis in human A375 cells assessed as late apoptotic cells at 2 uM after 72 hrs by Annexin V-FITC/PI staining based flow cytometry (reference value: 3.61%)", "assay_type": "functional", "procedure,_shortened": "as §2"}, "A-375 [11]": {"test_system": "A-375", "assay": "Induction of apoptosis in human A375 cells assessed as viable cells at 2.5 uM after 24 hrs by Annexin V-FITC/PI staining based flow cytometry (reference value: 88.7%)", "assay_type": "functional", "conditions": "A-375, 24 h, read-out: Activity"}, "A-375 [12]": {"test_system": "A-375", "assay": "Induction of apoptosis in human A375 cells assessed as early apoptotic cells at 2.5 uM after 24 hrs by Annexin V-FITC/PI staining based flow cytometry (reference value: 5.45%)", "assay_type": "functional"}, "A-375 [13]": {"test_system": "A-375", "assay": "Induction of apoptosis in human A375 cells assessed as late apoptotic cells at 2.5 uM after 24 hrs by Annexin V-FITC/PI staining based flow cytometry (reference value: 4.26%)", "assay_type": "functional"}, "A-375 [14]": {"test_system": "A-375", "assay": "Induction of apoptosis in human A375 cells assessed as necrotic cells at 5 uM after 24 hrs by Annexin V-FITC/PI staining based flow cytometry (reference value: 1.61%)", "assay_type": "functional"}, "A-375 [15]": {"test_system": "A-375", "assay": "Induction of apoptosis in human A375 cells assessed as early apoptotic cells at 10 uM after 24 hrs by Annexin V-FITC/PI staining based flow cytometry (reference value: 5.45%)", "assay_type": "functional"}, "A-375 [16]": {"test_system": "A-375", "assay": "Cell cycle arrest in human A375 cells assessed as accumulation at G1 phase at 2 uM after 48 hrs by propidium iodide staining based flow cytometry (reference value: 73.6%)", "assay_type": "functional"}, "A-375 [17]": {"test_system": "A-375", "assay": "Cell cycle arrest in human A375 cells assessed as accumulation at G2/M phase at 2 uM after 48 hrs by propidium iodide staining based flow cytometry (reference value: 5.1%)", "assay_type": "functional"}, "A-375 [18]": {"test_system": "A-375", "assay": "Cell cycle arrest in human A375 cells assessed as accumulation at S phase at 2 uM after 72 hrs by propidium iodide staining based flow cytometry (reference value: 21.3%)", "assay_type": "functional"}, "A-375 [19]": {"test_system": "A-375", "assay": "Cell cycle arrest in human A375 cells assessed as accumulation at G1 phase at 2.5 uM after 24 hrs by propidium iodide staining based flow cytometry (reference value: 73.6%)", "assay_type": "functional"}, "A-375 [20]": {"test_system": "A-375", "assay": "Cell cycle arrest in human A375 cells assessed as accumulation at G2/M phase at 2.5 uM after 24 hrs by propidium iodide staining based flow cytometry (reference value: 5.1%)", "assay_type": "functional"}, "A-375 [21]": {"test_system": "A-375", "assay": "Cell cycle arrest in human A375 cells assessed as accumulation at G2/M phase at 10 uM after 24 hrs by propidium iodide staining based flow cytometry (reference value: 5.1%)", "assay_type": "functional"}, "A-375 [22]": {"test_system": "A-375", "assay": "Cell cycle arrest in human A375 cells assessed as accumulation at G1 phase at 20 uM after 24 hrs by propidium iodide staining based flow cytometry (reference value: 73.6%)", "assay_type": "functional"}, "A-375 [23]": {"test_system": "A-375", "assay": "Cell cycle arrest in human A375 cells assessed as accumulation at G2/M phase at 20 uM after 24 hrs by propidium iodide staining based flow cytometry (reference value: 5.1%)", "assay_type": "functional"}, "A-375 [24]": {"test_system": "A-375", "assay": "Effect on total MEK1/2 protein level in human A375 cells after 30 mins by Western blot analysis", "assay_type": "ADME, cell-based", "conditions": "a-375, 0.5 h", "procedure,_shortened": "(§3)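 Western blot. Cells rinsed in cold PBS, lysed 30 min on ice in RIPA with protease inhibitors (1:100), cleared at 12,000 g, 4 °C. Protein measured by BCA, resolved by SDS-PAGE, transferred to PVDF, blocked in skim milk. Primary antibodies 1:500 overnight at 4 °C; secondary 1:5000 for 1 h at room temperature.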"}, "A-375 [25]": {"test_system": "A-375", "assay": "Effect on total ERK1/2 protein level in human A375 cells after 30 mins by Western blot analysis", "assay_type": "ADME, cell-based", "conditions": "a-375, 0.5 h", "procedure,_shortened": "as §3"}, "[26]": {"biological_target": "T1, Serine/threonine-protein kinase B-raf (Homo sapiens, UniProt P15056)", "T1 sequence (P15056 whole entry)": "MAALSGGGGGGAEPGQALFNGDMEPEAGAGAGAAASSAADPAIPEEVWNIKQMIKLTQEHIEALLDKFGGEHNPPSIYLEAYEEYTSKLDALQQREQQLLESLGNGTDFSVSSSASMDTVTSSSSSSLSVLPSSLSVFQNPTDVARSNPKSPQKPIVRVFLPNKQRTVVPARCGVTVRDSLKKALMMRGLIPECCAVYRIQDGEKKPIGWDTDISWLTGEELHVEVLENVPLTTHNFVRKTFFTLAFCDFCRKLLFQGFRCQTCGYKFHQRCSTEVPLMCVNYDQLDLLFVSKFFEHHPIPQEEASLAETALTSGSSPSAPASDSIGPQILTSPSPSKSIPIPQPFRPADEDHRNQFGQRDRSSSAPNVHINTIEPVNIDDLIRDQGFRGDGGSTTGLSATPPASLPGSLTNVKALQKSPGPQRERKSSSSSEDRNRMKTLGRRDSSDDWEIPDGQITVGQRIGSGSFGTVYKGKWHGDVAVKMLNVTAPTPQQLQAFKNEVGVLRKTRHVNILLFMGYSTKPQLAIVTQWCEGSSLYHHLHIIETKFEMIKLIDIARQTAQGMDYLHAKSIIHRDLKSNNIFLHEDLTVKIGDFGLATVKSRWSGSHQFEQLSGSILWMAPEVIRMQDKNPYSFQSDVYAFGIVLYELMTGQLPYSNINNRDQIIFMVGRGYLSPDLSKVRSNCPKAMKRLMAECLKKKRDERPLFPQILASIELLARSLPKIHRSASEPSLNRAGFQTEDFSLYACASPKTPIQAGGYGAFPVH", "assay": "Inhibition of wild type BRAF in human WM1361 cells assessed as decrease in MEK1/2 phosphorylation up to 5 uM after 30 mins by Western blot analysis", "assay_type": "cell-based"}, "[27]": {"biological_target": "T1, Serine/threonine-protein kinase B-raf", "assay": "Inhibition of wild type BRAF in human WM1361 cells assessed as decrease in ERK1/2 phosphorylation up to 5 uM after 30 mins by Western blot analysis", "assay_type": "cell-based"}}, "note": "pIC50: −log10 of the molar value. Activity calls are given as the source filed them. The calls are words filed in the database; no cut-off is given here.", "data": [{"molecule": "COc1cccc(C2=NN(C(=S)Nc3ccccc3)C(c3ccc4c(c3)OCCO4)C2)c1", "note": "(centres undefined)", "values": [{"measurement": "pIC50", "setting": "[1]", "value": 7.22}, {"measurement": "GI50", "setting": "WM 266-4", "value": 1380, "unit": "nM"}, {"measurement": "GI50", "setting": "HT-29", "value": 2920, "unit": "nM"}, {"measurement": "pIC50", "setting": "[2]", "value": "< 3.70"}, {"measurement": "IC50", "setting": "[3]", "value": 195000, "unit": "nM"}, {"measurement": "viability at 2 µM", "setting": "A-375 [4]", "value": 80.8, "unit": "%"}, {"measurement": "Activity", "setting": "A-375 [5]", "value": 2.56, "unit": "%"}, {"measurement": "viability at 2 µM", "setting": "A-375 [6]", "value": 74.5, "unit": "%"}, {"measurement": "Activity", "setting": "A-375 [7]", "value": 17.1, "unit": "%"}, {"measurement": "viability at 2 µM", "setting": "A-375 [8]", "value": 71.1, "unit": "%"}, {"measurement": "Activity", "setting": "A-375 [9]", "value": 20.2, "unit": "%"}, {"measurement": "Activity", "setting": "A-375 [10]", "value": 6.49, "unit": "%"}, {"measurement": "viability at 2.5 µM", "setting": "A-375 [11]", "value": 74.4, "unit": "%"}, {"measurement": "Activity", "setting": "A-375 [12]", "value": 16.7, "unit": "%"}, {"measurement": "Activity", "setting": "A-375 [13]", "value": 5.43, "unit": "%"}, {"measurement": "Activity", "setting": "A-375 [14]", "value": 3.6, "unit": "%"}, {"measurement": "Activity", "setting": "A-375 [15]", "value": 45, "unit": "%"}, {"measurement": "Activity", "setting": "A-375 [16]", "value": 58.8, "unit": "%"}, {"measurement": "Activity", "setting": "A-375 [17]", "value": 15, "unit": "%"}, {"measurement": "Activity", "setting": "A-375 [18]", "value": 27.6, "unit": "%"}, {"measurement": "Activity", "setting": "A-375 [19]", "value": 72.3, "unit": "%"}, {"measurement": "Activity", "setting": "A-375 [20]", "value": 8.2, "unit": "%"}, {"measurement": "Activity", "setting": "A-375 [21]", "value": 18.1, "unit": "%"}, {"measurement": "Activity", "setting": "A-375 [22]", "value": 52.8, "unit": "%"}, {"measurement": "Activity", "setting": "A-375 [23]", "value": 30.2, "unit": "%"}, {"measurement": "Activity", "setting": "A-375 [24]", "value": "Non-Toxic"}, {"measurement": "Activity", "setting": "A-375 [25]", "value": "Non-Toxic"}, {"measurement": "inhibition", "setting": "[26]", "value": "inactive"}, {"measurement": "inhibition", "setting": "[27]", "value": "inactive"}]}]}
